Results: ChEMBL document CHEMBL3407438, “Discovery of potent, orally bioavailable, small-molecule inhibitors of WNT signaling from a cell-based pathway screen” (J Med Chem, 2015)

Columns and labels:
[1] = Drug metabolism in human liver microsome at 10 uM after 30 mins by LC-MS analysis; type: ADME; details: liver microsomes, read-out: Drug metabolism
[2] = Drug metabolism in mouse liver microsome at 10 uM after 30 mins by LC-MS analysis; type: ADME; details: liver microsomes, read-out: Drug metabolism
cells = type: cell-based; details: Homo sapiens, 7dF3
[3] = Apparent permeability in human Caco2 cells after 2 hrs by LC-MS/MS analysis; type: ADME, cell-based, Caco-2; details: caco-2, 2 h
[4] = Clearance in NMRI mouse at 0.2 mg/kg, iv; type: ADME, organism-based; set-up: dose 0.2 mg/kg, route intravenous; details: in vivo
Outline: (§1)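 Female NMRI mice (n = 5) given a single iv bolus (0.2 mg/kg per compound) or oral gavage (0.5 mg/kg per compound) as a cassette, in DMSO/PEG 200/water. Serial retro-orbital blood was drawn under isoflurane from 3 animals per route at 0.1 (iv), 0.25 (po), 0.5, 1, 2, 4 and 6 h. Plasma was quantified by LC–MS/MS.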

[5] = Volume of distribution at steady state in NMRI mouse at 0.2 mg/kg, iv; type: ADME, organism-based; set-up: dose 0.2 mg/kg, route intravenous; details: in vivo, read-out: Vdss; outline: as §1
[6] = Tmax in NMRI mouse at 0.2 mg/kg, iv; type: ADME, organism-based; set-up: dose 0.2 mg/kg, route intravenous; details: in vivo; outline: as §1
[7] = AUC in NMRI mouse at 0.2 mg/kg, iv; type: ADME, organism-based; set-up: dose 0.2 mg/kg, route intravenous; details: plasma; outline: as §1
[8] = Half life in NMRI mouse at 0.2 mg/kg, iv; type: ADME, organism-based; set-up: dose 0.2 mg/kg, route intravenous; details: in vivo; outline: as §1
[9] = Tmax in NMRI mouse at 0.5 mg/kg, po; type: ADME, organism-based; set-up: dose 0.5 mg/kg, route oral; details: in vivo; outline: as §1
[10] = AUC in NMRI mouse at 0.5 mg/kg, po; type: ADME, organism-based; set-up: dose 0.5 mg/kg, route oral; details: plasma; outline: as §1
[11] = Oral bioavailability in NMRI mouse at 0.5 mg/kg; type: ADME, organism-based; details: in vivo
[12] = target: T1, Poly [ADP-ribose] polymerase tankyrase-1 (Homo sapiens, UniProt O95271); assay: Inhibition of GST-tagged TNKS1 (1023 to 1327 aa) (unknown origin) after 90 mins by HTRF assay
T1 sequence (O95271 whole entry): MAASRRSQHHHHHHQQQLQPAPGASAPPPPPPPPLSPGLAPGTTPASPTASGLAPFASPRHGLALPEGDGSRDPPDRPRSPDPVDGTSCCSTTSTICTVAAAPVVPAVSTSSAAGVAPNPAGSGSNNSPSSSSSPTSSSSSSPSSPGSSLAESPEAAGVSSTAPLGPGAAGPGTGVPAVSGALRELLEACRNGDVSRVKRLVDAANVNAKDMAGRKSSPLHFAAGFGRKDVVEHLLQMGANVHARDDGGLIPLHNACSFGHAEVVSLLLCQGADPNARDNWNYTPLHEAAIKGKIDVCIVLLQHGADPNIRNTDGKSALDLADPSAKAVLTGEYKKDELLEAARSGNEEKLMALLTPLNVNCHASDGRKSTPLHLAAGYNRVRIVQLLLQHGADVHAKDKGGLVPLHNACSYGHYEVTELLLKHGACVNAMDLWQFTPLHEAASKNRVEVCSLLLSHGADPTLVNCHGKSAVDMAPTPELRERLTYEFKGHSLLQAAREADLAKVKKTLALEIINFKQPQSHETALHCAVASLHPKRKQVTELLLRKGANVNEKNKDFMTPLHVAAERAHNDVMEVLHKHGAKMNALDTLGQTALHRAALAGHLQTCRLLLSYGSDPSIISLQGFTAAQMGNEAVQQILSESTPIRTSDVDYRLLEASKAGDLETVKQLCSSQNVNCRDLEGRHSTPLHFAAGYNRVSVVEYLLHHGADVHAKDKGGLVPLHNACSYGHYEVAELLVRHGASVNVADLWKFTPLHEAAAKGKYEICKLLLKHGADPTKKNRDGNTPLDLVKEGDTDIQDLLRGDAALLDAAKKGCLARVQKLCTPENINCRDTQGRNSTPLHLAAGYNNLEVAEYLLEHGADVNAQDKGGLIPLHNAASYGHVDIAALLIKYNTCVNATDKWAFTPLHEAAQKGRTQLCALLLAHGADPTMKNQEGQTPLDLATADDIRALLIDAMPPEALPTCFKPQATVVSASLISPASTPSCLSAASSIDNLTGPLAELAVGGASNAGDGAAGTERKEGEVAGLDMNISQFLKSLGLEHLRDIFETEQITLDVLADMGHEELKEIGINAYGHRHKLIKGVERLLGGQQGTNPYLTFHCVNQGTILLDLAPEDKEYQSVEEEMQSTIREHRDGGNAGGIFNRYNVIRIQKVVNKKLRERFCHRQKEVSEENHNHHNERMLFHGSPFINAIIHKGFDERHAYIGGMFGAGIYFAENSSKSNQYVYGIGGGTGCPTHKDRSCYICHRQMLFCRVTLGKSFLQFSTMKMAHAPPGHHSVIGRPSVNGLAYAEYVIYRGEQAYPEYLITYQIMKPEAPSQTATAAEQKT

[13] = target: T2, Poly [ADP-ribose] polymerase tankyrase-2 (Homo sapiens, UniProt Q9H2K2); assay: Inhibition of GST-tagged TNKS2 (873 to 1166 aa) (unknown origin) after 90 mins by HTRF assay
T2 sequence (Q9H2K2 whole entry): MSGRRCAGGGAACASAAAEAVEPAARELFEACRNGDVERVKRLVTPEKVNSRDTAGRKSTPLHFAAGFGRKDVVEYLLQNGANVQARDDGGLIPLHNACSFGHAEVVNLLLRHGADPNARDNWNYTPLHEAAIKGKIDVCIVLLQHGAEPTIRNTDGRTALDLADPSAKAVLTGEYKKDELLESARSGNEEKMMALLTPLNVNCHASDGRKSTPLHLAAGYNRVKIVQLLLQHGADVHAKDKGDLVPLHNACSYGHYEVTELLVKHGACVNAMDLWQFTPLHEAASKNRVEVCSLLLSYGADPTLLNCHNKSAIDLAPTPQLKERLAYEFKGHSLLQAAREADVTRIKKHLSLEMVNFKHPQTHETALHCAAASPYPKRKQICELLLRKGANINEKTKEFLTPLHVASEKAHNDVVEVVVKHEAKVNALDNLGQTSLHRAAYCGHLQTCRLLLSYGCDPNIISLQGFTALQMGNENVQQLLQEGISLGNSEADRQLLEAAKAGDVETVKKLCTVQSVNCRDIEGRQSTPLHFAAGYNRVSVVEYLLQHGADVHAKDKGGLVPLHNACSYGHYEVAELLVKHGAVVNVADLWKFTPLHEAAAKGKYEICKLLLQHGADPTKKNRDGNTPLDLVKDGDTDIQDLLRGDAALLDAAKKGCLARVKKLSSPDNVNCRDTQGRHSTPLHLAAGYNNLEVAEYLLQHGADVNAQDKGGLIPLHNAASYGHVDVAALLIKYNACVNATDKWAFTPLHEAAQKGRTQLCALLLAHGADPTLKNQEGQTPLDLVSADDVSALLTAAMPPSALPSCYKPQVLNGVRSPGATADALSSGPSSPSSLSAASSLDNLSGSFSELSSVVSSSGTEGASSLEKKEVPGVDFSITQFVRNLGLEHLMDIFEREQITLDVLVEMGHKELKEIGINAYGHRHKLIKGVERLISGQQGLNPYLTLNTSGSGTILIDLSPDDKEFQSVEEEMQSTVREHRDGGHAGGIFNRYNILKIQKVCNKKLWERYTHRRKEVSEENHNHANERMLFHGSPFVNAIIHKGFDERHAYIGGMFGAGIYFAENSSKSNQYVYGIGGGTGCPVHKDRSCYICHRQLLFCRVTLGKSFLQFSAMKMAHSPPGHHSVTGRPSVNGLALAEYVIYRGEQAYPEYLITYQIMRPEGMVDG

[14] = Kinetic solubility of the compound in phosphate buffer at pH 7.4; type: physicochemical
[15] = Thermodynamic aqueous solubility of the compound in phosphate buffer at pH 7.4; type: physicochemical
Outline: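 Kinetic and thermodynamic aqueous solubilities were measured in phosphate buffer at pH 7.4.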

Cytochrome P450 2C9 = Cytochrome P450 2C9 (Homo sapiens, UniProt P11712); assay: Inhibition of CYP2C9 (unknown origin); type: ADME
Cytochrome P450 2C9, sequence (P11712 whole entry): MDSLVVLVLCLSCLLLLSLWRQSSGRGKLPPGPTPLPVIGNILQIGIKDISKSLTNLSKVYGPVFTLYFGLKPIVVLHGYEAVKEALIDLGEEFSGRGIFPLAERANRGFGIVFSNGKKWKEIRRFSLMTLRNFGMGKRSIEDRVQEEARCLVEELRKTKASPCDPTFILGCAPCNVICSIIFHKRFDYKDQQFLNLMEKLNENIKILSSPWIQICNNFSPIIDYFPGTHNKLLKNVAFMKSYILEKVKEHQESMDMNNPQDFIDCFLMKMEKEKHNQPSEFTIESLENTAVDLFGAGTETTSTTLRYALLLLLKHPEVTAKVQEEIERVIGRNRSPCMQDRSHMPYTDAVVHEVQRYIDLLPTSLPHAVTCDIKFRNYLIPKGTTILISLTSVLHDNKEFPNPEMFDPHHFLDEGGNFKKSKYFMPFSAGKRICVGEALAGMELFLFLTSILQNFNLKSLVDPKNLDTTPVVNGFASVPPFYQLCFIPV

Cytochrome P450 3A4 = Cytochrome P450 3A4 (Homo sapiens, UniProt P08684); assay: Inhibition of CYP3A4 (unknown origin); type: ADME
Cytochrome P450 3A4, sequence (P08684 whole entry): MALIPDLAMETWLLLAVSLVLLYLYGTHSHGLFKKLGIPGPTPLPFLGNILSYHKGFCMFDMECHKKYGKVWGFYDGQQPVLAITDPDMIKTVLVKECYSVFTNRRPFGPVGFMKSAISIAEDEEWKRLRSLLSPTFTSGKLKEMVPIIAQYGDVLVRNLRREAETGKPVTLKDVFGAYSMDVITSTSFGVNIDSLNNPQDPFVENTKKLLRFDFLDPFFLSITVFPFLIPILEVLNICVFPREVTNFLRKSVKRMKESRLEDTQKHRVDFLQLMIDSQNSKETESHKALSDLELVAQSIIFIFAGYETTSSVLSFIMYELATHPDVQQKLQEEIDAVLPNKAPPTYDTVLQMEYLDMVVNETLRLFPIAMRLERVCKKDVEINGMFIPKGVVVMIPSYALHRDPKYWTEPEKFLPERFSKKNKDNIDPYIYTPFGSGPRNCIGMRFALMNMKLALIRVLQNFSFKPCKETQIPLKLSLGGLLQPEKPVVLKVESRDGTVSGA

Work on `O=C1NCCC12CCN(c1c(Cl)cncc1-c1ccc(N3CCOCC3)cc1)CC2` yielded a metabolised at 0.5 h, 10 µM [1] of 20%, a metabolised at 0.5 h, 10 µM [2] of 29% and an IC50 (cells) of 30 nM. The Papp [3] was 37 ×10⁻⁶ cm/s, the clearance [4] was 65 mL/min/kg and the Vd [5] was 1.44 L/kg. For the same molecule, the Tmax [6] was 6 min, the AUC [7] was 50.8 ng·h/mL and the half-life [8] was 18.6 min. It also gave a Tmax [9] of 15 min, an AUC [10] of 7.4 ng·h/mL and a bioavailability [11] of 6%. It also gave an IC50 [12] of 19 µM, an IC50 [13] of 16 µM and a Kinetic_solubility [14] of 164 µM. It also gave a Therm_solubility [15] of 0.017 mg/mL, an IC50 (Cytochrome P450 2C9) of 2900 nM and an IC50 (Cytochrome P450 3A4) of 2100 nM.
